Assay results taken from ChEMBL document CHEMBL1125740, “Heterocyclic quinones. 17. A new in vivo active antineoplastic drug: 6,7-bis(1-aziridinyl)-4-[[3-(N,N-dimethylamino)propyl]amino]-5,8- quinazolinedione” (J Med Chem, 1991).
“And” between values parts separate entries of the source, which are not always exact repeats. Equal values may be shown once.

Key:
P388 [1] = test: Compound was evaluated in vivo for antitumor activity after intraperitoneal administration against P388/L-PAM(14) for median day of death at an optimal dose of 0.2 mg/kg/injection at 1,2,3,4 day schedule.; type: functional, Mus musculus
B16 [2] = test: Compound was evaluated in vivo for antitumor activity against B16 melanoma 2 after injecting the compound intravenously for percent T/C; type: functional, Mus musculus
P388 [3] = test: Compound was evaluated in vivo for antitumor activity after intraperitoneal administration against P388 (1313) for median day of death at an optimal dose of 0.25 mg/kg/injection; type: functional, Mus musculus
L1210 [4] = test: Compound was evaluated in vivo for antitumor activity after intraperitoneal administration against L1210(935) for total dose at an optimal dose of 0.1 mg/kg/injection at 1-4 day schedule.; type: functional, Mus musculus
Procedure, shortened: (§1)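 L1210 leukemia, maintained in DBA/2 mice, was given ip as 10⁵ cells on day 0 to F1 hybrid or strain-of-origin mice over 18 g, in groups of 8. Dosing was ip from day 1, and mortality was checked daily. Median day of death counts dying mice only. %ILS = 100×(treated − control median day of death)/control median. Tumor-free survivors were counted on day 60. Weight change is g/mouse at nadir.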

P388 [5] = test: Compound was evaluated in vivo for antitumor activity after intraperitoneal administration against P388/L-PAM(14) for change in body weight at an optimal dose of 0.4 mg/kg/injection at 1,2,3,4 day schedule.; type: functional, Mus musculus
[6] = Compound was evaluated in vivo for antitumor activity against colon adenocarcinoma 38 after injecting the compound intravenously for median tumor burden; type: functional, Mus musculus
L1210 [7] = test: Compound was evaluated in vivo for antitumor activity after intraperitoneal administration against L1210(935)for % increase in life span at an optimal dose of 0.4 mg/kg/injection at 1-4 day schedule.; type: functional; details: Mus musculus, L1210, ip; procedure, shortened: as §1
P388 [8] = test: Compound was evaluated in vivo for antitumor activity after intraperitoneal administration against P388/L-PAM(14) for total dose at an optimal dose of 0.5 mg/kg/injection at one day schedule.; type: functional, Mus musculus
L1210 [9] = test: Compound was evaluated in vivo for antitumor activity after intraperitoneal administration against L1210(935) for mortality range at an optimal dose of 0.25 mg/kg/injection at 1,4,7,11day schedule.; type: functional, Mus musculus; procedure, shortened: as §1
P388 [10] = test: Compound was evaluated in vivo for antitumor activity after intraperitoneal administration against P388/L-PAM(14) for total dose at an optimal dose of 0.2 mg/kg/injection at 1,2,3,4 day schedule.; type: functional, Mus musculus
L1210 [11] = test: Compound was evaluated in vivo for antitumor activity after intraperitoneal administration against L1210(935)for % increase in life span at an optimal dose of 1 mg/kg/injection at 1 day schedule.; type: functional; details: Mus musculus, L1210, ip, 24 h; procedure, shortened: as §1
P388 [12] = test: Compound was evaluated in vivo for antitumor activity after intraperitoneal administration against P388/L-PAM(14) for tumor free survivors at an optimal dose of 0.2 mg/kg/injection at 1,2,3,4 day schedule.; type: functional, Mus musculus
P388 [13] = test: Compound was evaluated in vivo for antitumor activity after intraperitoneal administration against P388/L-PAM(14) for change in body weight at an optimal dose of 0.2 mg/kg/injection at 1,2,3,4 day schedule.; type: functional, Mus musculus
P388 [14] = test: Compound was evaluated in vivo for antitumor activity after intraperitoneal administration against P388 (1313) for % increase in life span at an optimal dose of 0.5 mg/kg/injection; type: functional; details: Mus musculus, P388, ip
P388 [15] = test: Compound was evaluated in vivo for antitumor activity after intraperitoneal administration against P388 (1303) for mortality range at an optimal dose of 0.75 mg/kg/injection; type: functional, Mus musculus
P388 [16] = test: Compound was evaluated in vivo for antitumor activity after intraperitoneal administration against P388/L-PAM(14) for mortality range at an optimal dose of 0.4 mg/kg/injection at 1,2,3,4 day schedule.; type: functional, Mus musculus
L1210 [17] = test: Compound was evaluated in vivo for antitumor activity after intraperitoneal administration against L1210(935) for total dose at an optimal dose of 0.25 mg/kg/injection at 1,4,7,11day schedule.; type: functional, Mus musculus; procedure, shortened: as §1
[18] = Compound was evaluated in vivo for antitumor activity against Glasgow osteogenic sarcoma after injecting the compound intravenously for toxicity related death.; type: functional, Mus musculus
Procedure, shortened: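 Glasgow osteogenic sarcoma in C57Bl/6-derived hosts: 30-60 mg fragments implanted sc by trocar on day 0. Drug given iv on days 3, 6 and 9, 7 mice per group. Tumors measured by caliper. Median tumor burden recorded on day 10. Body weight change per mouse recorded at nadir. Toxicity-related deaths counted.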

P388 [19] = test: Compound was evaluated in vivo for antitumor activity after intraperitoneal administration against P388 (1313) for median day of death at an optimal dose of 0.5 mg/kg/injection; type: functional, Mus musculus
L1210 [20] = test: Compound was evaluated in vivo for antitumor activity after intraperitoneal administration against L1210(935) for mortality range at an optimal dose of 0.125 mg/kg/injection at 1,4,7,11day schedule.; type: functional, Mus musculus; procedure, shortened: as §1
L1210 [21] = test: Compound was evaluated in vivo for antitumor activity after intraperitoneal administration against L1210(935)for change in body weight at an optimal dose of 0.1 mg/kg/injection at 1-4 day schedule.; type: functional, Mus musculus; procedure, shortened: as §1
B16 [22] = test: Compound was evaluated in vivo for antitumor activity against B16 melanoma after injecting the compound intravenously for total dose; type: functional, Mus musculus
P388 [23] = test: Compound was evaluated in vivo for antitumor activity after intraperitoneal administration against P388/L-PAM(14) for total dose at an optimal dose of 0.4 mg/kg/injection at 1,2,3,4 day schedule.; type: functional, Mus musculus
L1210 [24] = test: Compound was evaluated in vivo for antitumor activity after intraperitoneal administration against L1210(935) for median day of death at an optimal dose of 0.4 mg/kg/injection at 1-4 day schedule.; type: functional, Mus musculus; procedure, shortened: as §1
P388 [25] = test: Compound was evaluated in vivo for antitumor activity after intraperitoneal administration against P388/L-PAM(12) for change in body weight at an optimal dose of 0.75 mg/kg/injection; type: functional, Mus musculus
P388 [26] = test: Compound was evaluated in vivo for antitumor activity after intraperitoneal administration against P388/L-PAM(14) for % increase in life span at an optimal dose of 0.5 mg/kg/injection at one day schedule.; type: functional; details: Mus musculus, P388, ip, 24 h
L1210 [27] = test: Compound was evaluated in vivo for antitumor activity after intraperitoneal administration against L1210(935) for tumor free survivors at an optimal dose of 0.2 mg/kg/injection at 1-4 day schedule.; type: functional, Mus musculus; procedure, shortened: as §1
P388 [28] = test: Compound was evaluated in vivo for antitumor activity after intraperitoneal administration against P388/L-PAM(14) for % increase in life span at an optimal dose of 0.4 mg/kg/injection at 1,2,3,4 day schedule.; type: functional; details: Mus musculus, P388, ip
[29] = Compound was evaluated in vivo for antitumor activity against mammary adenocarcinoma 16/C after injecting the compound intravenously for optimal dose; type: functional, Mus musculus
Procedure, shortened: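 30-60 mg tumor fragments implanted sc by trocar on day 0 into C57Bl/6-derived hosts (B16) or C3H/He-derived hosts (16/C). Drug given iv on days 6, 9 and 13 (B16) or 6, 9 and 12 (16/C), 10 mice per group. Tumors measured by caliper. T/C % taken from median tumor burden of treated vs control groups on day 15 (B16) or day 14 (16/C). Body weight change per mouse recorded at nadir.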

P388 [30] = test: Compound was evaluated in vivo for antitumor activity after intraperitoneal administration against P388/L-PAM(14) for tumor free survivors at an optimal dose of 0.25 mg/kg/injection at 1,4,7,11 day schedule.; type: functional, Mus musculus

## CN(C)CCCNc1ncnc2c1C(=O)C(N1CC1)=C(N1CC1)C2=O
P388 [1]
  Median day of death: 19
B16 [2]
  T/C: 53%
P388 [3]
  Median day of death: 19
L1210 [4]
  Total dose: 0.4 mg/kg
P388 [5]
  g/mouse: 0.9
[6]
  Tumor burden: 416
L1210 [7]
  ILS at 0.4 mg/kg: 27%
P388 [8]
  Total dose: 0.5 mg/kg
L1210 [9]
  Mortality: 14 days
P388 [10]
  Total dose: 0.8 mg/kg
L1210 [11]
  ILS at 1 mg/kg: 27%
P388 [12]
  Survivors: 0
P388 [13]
  Change of weight: 1.7 g mouse-1
P388 [14]
  ILS at 0.5 mg/kg: 108%
P388 [15]
  Mortality: 65 days
P388 [16]
  Mortality: 27 days
L1210 [17]
  Total dose: 1 mg/kg
[18]
  Toxicity: 0
P388 [19]
  Median day of death: 25
L1210 [20]
  Mortality: 14 days
L1210 [21]
  Change in body weight: 0.4 g mouse-1
B16 [22]
  Total dose: 1.2 mg/kg
P388 [23]
  Total dose: 1.6 mg/kg
L1210 [24]
  Median day of death: 14
P388 [25]
  Change in body weight: -1 g mouse-1
P388 [26]
  ILS at 0.5 mg/kg: 28%
L1210 [27]
  Survivors: 1
P388 [28]
  ILS at 0.4 mg/kg: 43%
[29]
  Optimal dose: 0.4 mg/kg and 0.2 mg/kg
P388 [30]
  Survivors: 0
